In assay [1] the target is wild-type p97 (Homo sapiens, UniProt P55072). In words: ATPase assay, wild type p97. The class given is biochemical. A digest of the protocol: (§1)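 Human p97 (WT or the Walker B mutant named), 25 nM monomer, in 50 mM Tris pH 7.4, 20 mM MgCl2, 1 mM EDTA, 0.5 mM TCEP, 0.01% Triton X-100 and 200 μM ATP. An initial 4-dose titration (30, 10, 3.3, 1.1 μM) was run in triplicate, then an 8-dose titration (30 down to 0.04 μM, plus 0). ATPase activity was read with Biomol Green reagent.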
Sequence of wild-type p97 (P55072 whole entry): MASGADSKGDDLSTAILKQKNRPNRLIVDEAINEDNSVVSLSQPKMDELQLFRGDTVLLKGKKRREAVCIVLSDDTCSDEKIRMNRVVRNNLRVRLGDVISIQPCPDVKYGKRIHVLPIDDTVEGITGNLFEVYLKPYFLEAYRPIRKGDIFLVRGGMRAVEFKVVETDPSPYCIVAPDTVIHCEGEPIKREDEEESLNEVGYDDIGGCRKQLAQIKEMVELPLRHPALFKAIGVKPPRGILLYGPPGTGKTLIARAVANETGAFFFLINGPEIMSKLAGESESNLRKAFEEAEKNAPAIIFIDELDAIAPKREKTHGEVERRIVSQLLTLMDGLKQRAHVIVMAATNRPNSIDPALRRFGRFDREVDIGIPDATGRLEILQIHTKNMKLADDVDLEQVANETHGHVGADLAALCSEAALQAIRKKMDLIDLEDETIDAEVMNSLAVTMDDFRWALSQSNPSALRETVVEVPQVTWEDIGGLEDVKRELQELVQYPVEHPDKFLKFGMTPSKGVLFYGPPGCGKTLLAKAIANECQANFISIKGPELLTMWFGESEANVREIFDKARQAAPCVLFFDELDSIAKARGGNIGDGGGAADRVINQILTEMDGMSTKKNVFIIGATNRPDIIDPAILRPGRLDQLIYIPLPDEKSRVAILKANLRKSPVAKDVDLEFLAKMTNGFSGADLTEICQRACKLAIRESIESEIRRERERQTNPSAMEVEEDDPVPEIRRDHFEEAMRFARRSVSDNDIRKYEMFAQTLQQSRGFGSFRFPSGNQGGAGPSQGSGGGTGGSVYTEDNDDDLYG

The target of assay [2] is T1, p97-p47 complex (Homo sapiens, UniProt P55072). The assay is described as follows: ATPase assay, p97-p47 complex. It is filed as biochemical. A digest of the protocol:
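The p97-p47 complex was formed by adding p47 to 400 nM final with human p97 at 25 nM monomer. Buffer was 50 mM Tris pH 7.4, 20 mM MgCl2, 1 mM EDTA, 0.5 mM TCEP, 0.01% Triton X-100 and 200 μM ATP. Titrations were 4-dose in triplicate (30–1.1 μM), then 8-dose (30–0.04 μM, plus 0). Activity was detected with Biomol Green reagent.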

Assay [3] has as its target D2-active mutant (E305Q) (Homo sapiens, UniProt P55072, E305Q). The assay is described as follows: ATPase assay, D2-active Walker B mutant. It is filed as biochemical. The method in brief: as §1
Assay [4] deals with T2, D1-active mutant (E578Q) (Homo sapiens, UniProt P55072, E578Q). The assay is described as follows: ATPase assay, D1-active Walker B mutant. It is filed as biochemical. A digest of the protocol:
as §1

Assay [5] addresses T2, D1-active mutant (E578Q). To be noted: previous studies of the authors; cited from earlier work.
Assay [6] concerns the target T1, p97-p47 complex. To be noted: cited from earlier work; for inhibition of the p97-p47 complex compared to p97 alone, in words: Figure 1 legend, earlier work of the authors; for fold decrease in potency caused by p47 (p97-p47 complex versus p97): previously found by the authors.

T2 sequence (P55072 whole entry E578Q): as the sequence (P55072 whole entry) above, with E578Q counted along it
T1 sequence (P55072 whole entry): as the sequence (P55072 whole entry) above
T1 sequence (Q9UNZ2 whole entry partner): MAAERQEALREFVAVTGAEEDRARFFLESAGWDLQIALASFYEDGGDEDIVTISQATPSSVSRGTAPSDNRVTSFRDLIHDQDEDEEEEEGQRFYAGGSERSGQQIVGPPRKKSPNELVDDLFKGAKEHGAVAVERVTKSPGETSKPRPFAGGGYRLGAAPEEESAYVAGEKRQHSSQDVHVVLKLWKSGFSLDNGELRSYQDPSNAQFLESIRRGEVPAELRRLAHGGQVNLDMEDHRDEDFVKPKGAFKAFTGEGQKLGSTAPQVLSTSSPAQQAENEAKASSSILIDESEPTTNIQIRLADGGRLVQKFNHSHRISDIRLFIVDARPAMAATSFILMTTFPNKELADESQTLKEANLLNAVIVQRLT
Sequence of D2-active mutant (E305Q) (P55072 whole entry E305Q): as the sequence (P55072 whole entry) above, with E305Q counted along it

The term IC50 denotes the concentration at which inhibition is half-maximal. For the compound `c1ccc(CNc2nc(NCc3ccccc3)c3ccccc3n2)cc1` [DBeQ, N2,N4-dibenzylquinazoline-2,4-diamine], the IC50 in assay [1] is 5.4 µM; in assay [2], 12.3 µM; in assay [3], 7.6 µM; in assay [4] it was 13.1 µM. For the same compound, the “fold increase of IC50 against the D2-active mutant (E305Q) compared to WT p97” value in assay [3] (200 μM ATP) was determined as 1.4 fold. In addition, the “selectivity toward the D2 domain” value in assay [3] (D2 versus D1) was 3 fold. Further, the “fold increase of IC50 against the D1-active mutant (E578Q) compared to WT p97” value in assay [4] (200 μM ATP) amounted to 2.4 fold. For the same compound, the “domain selectivity D1 versus D2, in words” value in assay [5] is “inhibit both the D1 and D2 ATPase domains”.

For `COc1cccc2c(NCc3ccccc3)nc(-n3c(N)nc4ccccc43)nc12` [ML240], in assay [6], the “inhibition of the p97-p47 complex compared to p97 alone, in words” value is on record as “less inhibition of the p97-p47 complex” and the “fold decrease in potency caused by p47 (p97-p47 complex versus p97)” value is reported as ~ 50 fold. For the same compound, in assay [5], the “domain selectivity D1 versus D2, in words” value is listed as “selectively inhibit D2”.

As to `c1ccc(CNc2nc(N3CCOc4ccccc43)nc3c2CCCC3)cc1` [ML241], in assay [6], the “inhibition of the p97-p47 complex compared to p97 alone, in words” value is recorded as “less inhibition of the p97-p47 complex” and the “fold decrease in potency caused by p47 (p97-p47 complex versus p97)” value is on record as ~ 50 fold. In assay [5], the “domain selectivity D1 versus D2, in words” value is on record as “selectively inhibit D2”.

For `Cc1cc(OCc2nnc(SC3CCCC3)n2-c2cccnc2)ccc1-c1ccc(S(C)(=O)=O)cc1` [NMS-873], in assay [4] (8-dose titration, Figure 3 / Table S1), the “domain selectivity D1 versus D2 (E578Q versus E305Q mutants), in words” value is “inhibited the ATPase activity of both the D1 and D2 domains”. Also, in assay [5], the “domain selectivity D1 versus D2, in words” value is “inhibit both the D1 and D2 ATPase domains”.

Values taken from publication PMC4280364 (ChemMedChem, 2014).
